Laboratory results published in ChEMBL document CHEMBL3351899, “Novologues containing a benzamide side chain manifest anti-proliferative activity against two breast cancer cell lines” (Bioorg Med Chem Lett, 2014).
Active and inactive are the calls of the source. The calls are words filed in the database; no cut-off is given here.

Tests used:
[1] = Antiproliferative activity against human SKBR3 cells; assay type: functional, cell-based, SK-BR-3; details: for EC50: Homo sapiens, SK-BR-3
How it was run: (§1)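 Cell-based antiproliferation assay in SKBr3 (ER-negative, HER2-overexpressing) and MCF-7 (ER-positive) breast cancer cells. Values are mean ± standard deviation from at least two separate experiments, each run in triplicate.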

[2] = system: MCF7; experiment: Antiproliferative activity against human MCF7 cells; assay type: functional; how it was run: as §1
[3] = target: Heat shock protein HSP 90-beta (Homo sapiens) (UniProt P08238); experiment: Inhibition of HSP90-mediated p-Akt degradation in human MCF7 cell lysate after 24 hrs by Western blot analysis; assay type: cell-based
How it was run: (§2)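 MCF7 cells grown to confluence, seeded at 0.4 x 10^6 cells/well, incubated 24 h, then treated 24 h with varying compound concentrations (0.25% DMSO final) or DMSO vehicle; geldanamycin 0.5 µM as positive control. Cells lysed with protease/phosphatase inhibitors and clarified at 14,000g, 15 min, 4 °C. 5 µg protein run on reducing 10% gels, PVDF transfer, immunoblot with HRP secondary and chemiluminescent detection; actin as loading control.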

[4] = system: MCF7; experiment: Effect on HSP90 level in human MCF7 cell lysate at 1 to 25 uM after 24 hrs by Western blot analysis; assay type: functional, cell-based; how it was run: as §2
[5] = target: Heat shock protein HSP 90-beta (Homo sapiens) (UniProt P08238); experiment: Inhibition of HSP90-mediated Raf-1 degradation in human MCF7 cell lysate after 24 hrs by Western blot analysis; assay type: cell-based; how it was run: as §2
[6] = target: Heat shock protein HSP 90-beta (Homo sapiens) (UniProt P08238); experiment: Inhibition of HSP90-mediated Her2 degradation in human MCF7 cell lysate after 24 hrs by Western blot analysis; assay type: cell-based; how it was run: as §2

Chain of Heat shock protein HSP 90-beta (Homo sapiens) (P08238 whole entry): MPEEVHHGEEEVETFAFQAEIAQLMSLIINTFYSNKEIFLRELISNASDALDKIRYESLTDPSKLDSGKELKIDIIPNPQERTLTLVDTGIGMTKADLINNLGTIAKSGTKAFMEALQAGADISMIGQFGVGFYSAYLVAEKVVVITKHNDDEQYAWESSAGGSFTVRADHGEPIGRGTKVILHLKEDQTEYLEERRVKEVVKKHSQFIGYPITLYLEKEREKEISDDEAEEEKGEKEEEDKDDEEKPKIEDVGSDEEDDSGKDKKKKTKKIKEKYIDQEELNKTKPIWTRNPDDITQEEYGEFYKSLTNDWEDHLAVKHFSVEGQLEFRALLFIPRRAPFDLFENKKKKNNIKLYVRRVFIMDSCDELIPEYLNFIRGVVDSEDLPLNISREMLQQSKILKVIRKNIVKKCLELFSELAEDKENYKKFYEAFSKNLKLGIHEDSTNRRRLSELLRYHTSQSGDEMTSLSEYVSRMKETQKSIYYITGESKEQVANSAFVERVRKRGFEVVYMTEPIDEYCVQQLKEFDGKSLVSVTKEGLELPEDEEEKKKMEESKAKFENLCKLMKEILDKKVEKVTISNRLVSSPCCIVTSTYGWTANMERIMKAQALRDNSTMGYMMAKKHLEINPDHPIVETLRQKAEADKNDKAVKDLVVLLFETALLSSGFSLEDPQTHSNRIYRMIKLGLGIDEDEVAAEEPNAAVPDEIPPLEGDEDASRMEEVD

| Compound | Activity [1] | Activity [2] | also measured |
| --- | --- | --- | --- |
| CO[C@@H]1[C@@H](O)[C@@H](O)[C@H](Oc2ccc3cc(NC(C)=O)c(=O)oc3c2C)OC1(C)C |  |  | EC50 [1]: 10 nM |
| CN1CCC(Oc2ccc(CCNC(=O)c3ccc(C(C)(C)C)cc3)c(-c3cccc(C(F)(F)F)c3)c2)CC1 | 1.16 µM | 1.48 µM |  |
| COc1cccc(-c2cc(C(=O)NCCc3ccc(O[C@@H]4OC(C)(C)[C@H](OC)[C@@H](O)[C@H]4O)cc3-c3cccc(C(F)(F)F)c3)ccc2OC)c1 | 13.98 µM | 18.4 µM |  |
| COc1cccc(-c2cc(OC3CCN(C)CC3)ccc2CCNC(=O)c2ccc(OC)c(-c3cccc(OC)c3)c2)c1 | 11.54 µM | 12.36 µM |  |
| COc1ccc(C(=O)NCCc2ccc(O[C@@H]3OC(C)(C)[C@H](OC)[C@@H](O)[C@H]3O)cc2-c2cccc(C(F)(F)F)c2)cc1 | 14.02 µM | 12.1 µM |  |
| CN1CCC(Oc2ccc(CCNC(=O)c3ccc(Cl)cc3)c(-c3cccc(C(F)(F)F)c3)c2)CC1 | 1.87 µM | 2.11 µM |  |
| CO[C@@H]1[C@@H](O)[C@@H](O)[C@H](Oc2ccc(CCNC(=O)c3ccc(Cl)cc3)c(-c3cccc(C(F)(F)F)c3)c2)OC1(C)C | 14.48 µM | 11.69 µM |  |
| COc1cccc(-c2cc(C(=O)NCCc3ccc(OC4CCN(C)CC4)cc3-c3cccc(Cl)c3)ccc2OC)c1 | 5.63 µM | 6.87 µM |  |
| CO[C@@H]1[C@@H](O)[C@@H](O)[C@H](Oc2ccc(CCNC(=O)c3ccccc3)c(-c3cccc(C(F)(F)F)c3)c2)OC1(C)C | 41.9 µM | 44.44 µM |  |
| COc1cccc(-c2cc(C(=O)NCCc3ccc(OC4CCN(C)CC4)cc3-c3cccc(C(F)(F)F)c3)ccc2OC)c1 | 1.52 µM | 1.62 µM | inhibition [3]: Dose-dependent effect; Activity [4]: Active; inhibition [5]: Dose-dependent effect; inhibition [6]: Dose-dependent effect |
| COc1cccc(-c2cc(C(=O)NCCc3ccc(OC4CCN(C)CC4)cc3-c3cccc(F)c3)ccc2OC)c1 | 2.82 µM | 3.19 µM |  |
| CO[C@@H]1[C@@H](O)[C@@H](O)[C@H](Oc2ccc(CCNC(=O)c3ccc(C(C)(C)C)cc3)c(-c3cccc(C(F)(F)F)c3)c2)OC1(C)C | 21.78 µM | 23.69 µM |  |
| CO[C@@H]1[C@@H](O)[C@@H](O)[C@H](Oc2ccc(CCNC(C)=O)c(-c3cccc(C(F)(F)F)c3)c2)OC1(C)C |  | >500 µM | EC50 [1]: > 500000 nM |
| CN1CCC(Oc2ccc(CCNC(=O)c3ccccc3)c(-c3cccc(C(F)(F)F)c3)c2)CC1 | 13.22 µM | 15.07 µM |  |
| COc1cccc(-c2cc(C(=O)NCCc3ccc(OC4CCN(C)CC4)cc3-c3ccccc3)ccc2OC)c1 | 6.77 µM | 8.12 µM |  |
| COc1ccc(C(=O)NCCc2ccc(OC3CCN(C)CC3)cc2-c2cccc(C(F)(F)F)c2)cc1 | 2.71 µM | 4.82 µM |  |
